≈ marks a conversion by molar mass, not a printed value.
How the values were obtained:
[1] = Solubility after 30 mins by turbidimetric solubility assay; assay type: physicochemical
In short: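 Serial dilutions from a 1 mM DMSO stock added to 100 mM PBS pH 7.4, giving 1% final DMSO and a final range of 1–500 […], three replicates per concentration. After 30 min, absorbance read at 500, 550, 600, 650 and 700 nm.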

[2] = molecular target: T1, ATP-dependent translocase ABCB1 (Homo sapiens, UniProt P08183); experiment: Inhibition of MDR1 (unknown origin) expressed in MDCK cells after 30 mins by Calcein-AM assay; assay type: cell-based
T1 sequence (P08183 whole entry): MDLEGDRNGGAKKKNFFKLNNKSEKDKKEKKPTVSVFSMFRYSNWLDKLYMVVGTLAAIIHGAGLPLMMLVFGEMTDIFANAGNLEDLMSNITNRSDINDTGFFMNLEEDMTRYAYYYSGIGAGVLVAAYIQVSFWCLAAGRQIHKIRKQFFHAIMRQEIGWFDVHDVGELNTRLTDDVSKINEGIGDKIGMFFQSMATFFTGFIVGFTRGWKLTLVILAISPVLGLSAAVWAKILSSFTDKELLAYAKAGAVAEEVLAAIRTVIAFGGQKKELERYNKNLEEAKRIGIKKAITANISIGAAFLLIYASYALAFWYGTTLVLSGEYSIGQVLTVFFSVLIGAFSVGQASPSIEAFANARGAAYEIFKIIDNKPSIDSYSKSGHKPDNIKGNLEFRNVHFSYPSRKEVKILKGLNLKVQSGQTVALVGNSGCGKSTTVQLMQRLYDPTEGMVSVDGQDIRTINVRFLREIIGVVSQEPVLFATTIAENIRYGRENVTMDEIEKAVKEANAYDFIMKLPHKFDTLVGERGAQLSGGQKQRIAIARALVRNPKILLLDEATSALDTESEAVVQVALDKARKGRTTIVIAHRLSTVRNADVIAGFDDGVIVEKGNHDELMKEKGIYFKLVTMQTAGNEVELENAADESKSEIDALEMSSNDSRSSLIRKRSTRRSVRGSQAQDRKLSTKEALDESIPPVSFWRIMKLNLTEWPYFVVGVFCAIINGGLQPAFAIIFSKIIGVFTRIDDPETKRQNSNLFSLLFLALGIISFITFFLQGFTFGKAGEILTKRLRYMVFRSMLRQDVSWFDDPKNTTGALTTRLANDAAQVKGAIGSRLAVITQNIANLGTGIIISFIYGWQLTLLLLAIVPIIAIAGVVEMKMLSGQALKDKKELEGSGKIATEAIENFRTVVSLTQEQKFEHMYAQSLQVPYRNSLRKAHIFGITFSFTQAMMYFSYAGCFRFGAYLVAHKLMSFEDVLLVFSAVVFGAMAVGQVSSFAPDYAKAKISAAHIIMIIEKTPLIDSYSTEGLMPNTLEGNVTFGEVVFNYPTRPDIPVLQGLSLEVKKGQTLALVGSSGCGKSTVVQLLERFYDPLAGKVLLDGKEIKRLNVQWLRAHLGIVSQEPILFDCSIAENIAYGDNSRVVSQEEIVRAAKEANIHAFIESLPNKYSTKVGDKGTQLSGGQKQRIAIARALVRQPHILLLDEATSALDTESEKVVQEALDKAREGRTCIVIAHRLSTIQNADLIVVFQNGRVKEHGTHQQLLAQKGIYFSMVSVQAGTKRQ

[3] = Lipophilicity, logD of the compound at pH 7.4; assay type: physicochemical; conditions: buffer
In short: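 Octanol/PBS pH 7.4 partitioning, with chemiluminescent nitrogen detection as the read-out; carried out by an outside contractor.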

[4] = Partition coefficient, logK of the compound using methanol/pH 7.4 phosphate buffer by RP-chromatography; assay type: physicochemical
In short: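 Isocratic RP-HPLC on a C18 column (300SB, 4.6 × 250 mm, 5 μm) at 1 mL/min with UV detection at 230 and 254 nm. Eluent methanol/PBS pH 7.4 70:30. Samples 0.1 mg/mL in 10% DMSO/90% methanol. Dead time taken from D2O. Log k′ = log[(tr − t0)/t0], using the mean of three injections.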

[5] = molecular target: T1, ATP-dependent translocase ABCB1; experiment: Inhibition of MDR1 in human MCF7/ADR cells assessed as potentiation of doxorubicin-induced antiproliferative activity at 1 to 25 uM after 72 hrs by MTT assay; assay type: cell-based; conditions: nci/adr-res
In short: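 MCF7adr cells, grown in RPMI 1640 with 10% FBS, seeded at 25000/well. Next day, compound added at 1, 10 or 25 μM for 24 h. Medium then replaced and the same concentration given with doxorubicin 10 μM for 48 h. MTT 0.5 mg/mL for 3–4 h at 37 °C, formazan dissolved in DMSO/EtOH 1:1, absorbance read at 570 and 630 nm.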

[6] = molecular target: T1, ATP-dependent translocase ABCB1; experiment: Inhibition of MDR1 (unknown origin) expressed in MDCK cells after 2 hrs by bioluminescent ATP assay; assay type: cell-based
In short: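 MDCK-MDR1 cells seeded at 2 × 10⁴ cells/well and incubated overnight at 37 °C, 5% CO₂, then exposed to test compounds (1, 10, 50, 100 μM) in complete medium for 2 h. Cells lysed, luciferase/D-luciferin substrate added, dark-adapted 10 min, and luminescence read as a measure of cellular ATP. Untreated cells served as control.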

[7] = Efflux ratio, ratio of permeability from basolateral to apical side over apical to basolateral side in human Caco2 cells by UV spectroscopy; assay type: ADME, cell-based; conditions: Caco-2
In short: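 Caco-2 monolayers grown 21 days, then equilibrated twice in HBSS pH 7.4 at 37 °C for 30 min. Drug dissolved in HBSS was added to the apical or basolateral side, with an initial concentration of 1 × 10⁻⁴ M. Transport ran 120 min at 37 °C. Acceptor concentration was read by UV; Papp (nm/s) was computed from it. The ratio is B→A Papp over A→B Papp. Mean of three independent experiments, each in triplicate.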

| Compound | solubility kinetic at 0.5 h [1] [µg/mL] | IC50 [2] [µM] | logD [3] | log K [4] | inhibition (INH) [6] | efflux ratio [7] | Activity [5] |
| --- | --- | --- | --- | --- | --- | --- | --- |
| COc1cc2c(cc1OC)CN(CC/C=C1\CCCc3c(OC)cccc31)CC2 |  | 1.02 |  |  |  |  |  |
| COc1cc(C(=O)Nc2ccc(-c3cc(F)cc(F)c3)cn2)cc(OC)c1OC |  | 1.3 | 3.59 | 0.32 |  |  |  |
| COc1cc(OC)c(C(=O)Nc2ccc(-c3cc(F)cc(F)c3)cn2)cc1OC |  | 0.97 | 3.66 | 0.47 | Active | 10.7 | Active |
| COc1cc(C(=O)Nc2ccc(-c3cccnc3)cn2)cc(OC)c1OC |  | 8.21 | 2.39 | -0.44 |  |  |  |
| COc1cc(C(=O)Nc2ccc(-c3cccnc3)cc2F)cc(OC)c1OC | 25 (≈ 65.4 µM) |  | 2.48 | -0.36 |  |  |  |
| COc1cc(OC)c(C(=O)Nc2ccc(-c3cccnc3)cc2F)c(OC)c1 | 60 (≈ 157 µM) | 2.93 | 2.38 | -0.39 |  |  |  |
| COc1cc(OC)cc(C(=O)Nc2ccc(-c3cccnc3)cc2F)c1 | 20 (≈ 56.8 µM) | 3.3 | 2.81 | -0.18 |  |  |  |
| O=C(Nc1ccc(-c2cccnc2)cc1F)c1cccnc1 | 300 (≈ 1020 µM) | 60.1 | 1.97 | -0.68 |  |  |  |
| COc1cc(C(=O)Nc2ccc(-c3ccncc3)cc2F)cc(OC)c1OC |  | 3.2 | 2.75 | -0.31 |  |  |  |
| COc1ccc(-c2ccc(NC(=O)c3cc(OC)c(OC)cc3OC)c(F)c2)cc1 |  | 1.23 | 3.64 | 0.67 |  |  |  |
| COc1cc(C(=O)Nc2ccc(-c3cc(F)cc(F)c3)cc2NC(=O)[C@@H](C)NC(C)=O)cc(OC)c1OC |  | 18.5 | 2.31 | -0.03 |  |  |  |
| COc1cc(C(=O)N(C)c2ccc(-c3cccnc3)cc2F)cc(OC)c1OC |  | 6.66 | 2.32 | -0.51 |  |  |  |

The next lines start with results.

| solubility kinetic at 0.5 h [1] [µg/mL] | IC50 [2] [µM] | logD [3] | log K [4] | inhibition (INH) [6] | efflux ratio [7] | Compound | Activity [5] |
| --- | --- | --- | --- | --- | --- | --- | --- |
| 10 (≈ 24.4 µM) |  |  |  |  |  | COc1cc(C(=O)Nc2ccc(-c3cccnc3)cc2[N+](=O)[O-])cc(OC)c1OC |  |
|  | 0.54 | 3.03 | -0.12 |  |  | COc1cc(OC)c(C(=O)Nc2ccc(-c3cccnc3)cn2)cc1OC |  |
| 30 (≈ 78.5 µM) | 0.2 | 2.84 | 0.24 | Active | 14 | COc1cc(OC)c(C(=O)Nc2ccc(-c3cccnc3)cc2F)cc1OC | Active |
| 45 (≈ 118 µM) | 0.67 | 3.99 | 0.37 | Active | 6.7 | COc1ccc(C(=O)Nc2ccc(-c3cccnc3)cc2F)c(OC)c1OC | Active |
| 18 (≈ 51.1 µM) | 8.92 | 2.23 | -0.45 |  |  | COc1ccc(C(=O)Nc2ccc(-c3cccnc3)cc2F)cc1OC |  |
| 22 (≈ 68.3 µM) | 5.26 | 2.9 | -0.32 |  |  | COc1ccc(C(=O)Nc2ccc(-c3cccnc3)cc2F)cc1 |  |
| 40 (≈ 137 µM) | 9.2 | 2.83 | -0.38 |  |  | O=C(Nc1ccc(-c2cccnc2)cc1F)c1ccccc1 |  |
|  | 0.31 | 3.13 | 0.31 | Active | 8.1 | COc1cc(OC)c(C(=O)Nc2ccc(-c3ccncc3)cc2F)cc1OC | Active |
|  | 67.5 | 1.7 | -0.88 |  |  | COc1ccc(S(=O)(=O)Nc2ccc(-c3cccnc3)cc2F)cc1OC |  |
|  | 2.76 | 2.62 | -0.09 |  |  | COc1cc(C(=O)Nc2ccc(-c3cc(F)cc(F)c3)cc2N)cc(OC)c1OC |  |
|  | 21.6 | 1.75 | -0.59 |  |  | COc1cc(OC)c(C(=O)N(C)c2ccc(-c3cccnc3)cc2F)cc1OC |  |
